ChEMBL document CHEMBL1142628, “Antineoplastic agents 430. Isolation and structure of cribrostatins 3, 4, and 5 from the republic of maldives cribrochalina species” (2000)
≈ marks a conversion by molar mass, not a printed value. Calls of active or inactive are those of the source. The rule behind the calls is not given here.

What was measured:
[1] = system: BXPC-3; assay: Growth inhibition of human BXPC3 cells; assay type: functional
[2] = system: OVCAR-3; assay: Growth inhibition of human OVCAR-3 cells; assay type: functional
Procedure, shortened: (§1)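 NCI 60-cell-line screen run by the standard NCI protocol. Each test agent ran in quadruplicate, with a top concentration of 10^-5 M and five log-spaced dilutions. GI50 values were averaged and reported as negative log GI50.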

[3] = system: SF-295; assay: (§2) Growth inhibition of human SF295 cells; assay type: functional
Procedure, shortened: (§3)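 NCI human tumor cell line panel screen run to the standard NCI protocol. Each compound tested in quadruplicate with a top concentration of 10^-5 M and five log-spaced dilutions. GI50 values were averaged across replicates and reported as negative log GI50.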

[4] = system: NCI-H460; assay: (§4) Growth inhibition of human NCI-H460 cells; assay type: functional; procedure, shortened: as §1
[5] = system: KM-20L2; assay: Growth inhibition of human KM20L2 cells; assay type: functional
[6] = system: DU-145; assay: Growth inhibition of human DU145 cells; assay type: functional; procedure, shortened: as §1
[7] = system: P388; assay: Growth inhibition of mouse P388 cells; assay type: functional
[8] = system: Candida albicans; assay: Antifungal activity against Candida albicans ATCC 90028 at 100 ug/disk by disk diffusion method; assay type: functional, organism-based
[9] = system: Cryptococcus neoformans; assay: Antifungal activity against Cryptococcus neoformans ATCC 90112 at 100 ug/disk by disk diffusion method; assay type: functional, organism-based
[10] = system: Micrococcus luteus; assay: Antibacterial activity against Micrococcus luteus Presque Isle 456 by disk diffusion method; assay type: functional
[11] = system: Staphylococcus aureus; assay: Antibacterial activity against Staphylococcus aureus ATCC 29213 at 100 ug/disk by disk diffusion method; assay type: functional, organism-based
[12] = system: Enterococcus faecalis; assay: Antibacterial activity against Enterococcus faecalis ATCC 29212 at 100 ug/disk by disk diffusion method; assay type: functional, organism-based
[13] = system: Bacillus subtilis; assay: Antibacterial activity against Bacillus subtilis Presque Isle 620 at 100 ug/disk by disk diffusion method; assay type: functional, organism-based
[14] = system: Streptococcus pneumoniae; assay: Antibacterial activity against Streptococcus pneumoniae ATCC 6303 at 100 ug/disk by disk diffusion method; assay type: functional, organism-based
[15] = system: Stenotrophomonas maltophilia; assay: Antibacterial activity against Stenotrophomonas maltophilia ATCC 13637 at 100 ug/disk by disk diffusion method; assay type: functional, organism-based
[16] = system: Escherichia coli; assay: Antibacterial activity against Escherichia coli ATCC 25922 at 100 ug/disk by disk diffusion method; assay type: functional, organism-based
[17] = system: Neisseria gonorrhoeae; assay: Antibacterial activity against Neisseria gonorrhoeae ATCC 49226 by disk diffusion method; assay type: functional
[18] = system: SK-N-SH; assay: Growth inhibition of human SK-N-SH cells; assay type: functional
[19] = system: SW-1736; assay: Growth inhibition of human SW1736 cells; assay type: functional
[20] = system: FaDu; assay: Growth inhibition of human FaDu cells; assay type: functional
[21] = system: Micrococcus luteus; assay: Antibacterial activity against Micrococcus luteus Presque Isle 456 at 100 ug/disk by disk diffusion method; assay type: functional, organism-based
[22] = system: Bacillus subtilis; assay: Antibacterial activity against Bacillus subtilis Presque Isle 620 by disk diffusion method; assay type: functional
[23] = system: Streptococcus pneumoniae; assay: Antibacterial activity against Streptococcus pneumoniae ATCC 6303 by disk diffusion method; assay type: functional
[24] = system: Streptococcus pneumoniae; assay: Antibacterial activity against penicillin-resistant Streptococcus pneumoniae isolate by disk diffusion method; assay type: functional
[25] = system: Streptococcus pneumoniae; assay: Antibacterial activity against invasive Streptococcus pneumoniae isolate at 100 ug/disk by disk diffusion method; assay type: functional, organism-based
[26] = system: Streptococcus sp. 'group A'; assay: Antibacterial activity against group A Streptococcus isolate by disk diffusion method; assay type: functional
[27] = system: Enterobacter cloacae; assay: Antibacterial activity against Enterobacter cloacae ATCC 13047 at 100 ug/disk by disk diffusion method; assay type: functional, organism-based
[28] = system: Neisseria gonorrhoeae; assay: Antibacterial activity against penicillin-resistant Neisseria gonorrhoeae isolate by disk diffusion method; assay type: functional
[29] = system: CCRF-CEM; assay: Growth inhibition of human CCRF-CEM cells; assay type: functional; procedure, shortened: as §1
[30] = Growth inhibition of human HL60(TB) cells; assay type: functional, HL-60(TB); conditions: HL-60
Procedure, shortened: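 NCI human tumour cell-line panel screen run by the standard NCI protocol. Each compound was tested in quadruplicate, with an upper concentration limit of 10^-5 M and five log-spaced dilutions. GI50 values were averaged and reported as negative log GI50.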

[31] = system: K562; assay: Growth inhibition of human K562 cells; assay type: functional; procedure, shortened: as §1
[32] = system: MOLT-4; assay: Growth inhibition of human MOLT4 cells; assay type: functional; procedure, shortened: as §1
[33] = system: RPMI-8226; assay: Growth inhibition of human RPMI8226 cells; assay type: functional; procedure, shortened: as §1
[34] = system: SR; assay: Growth inhibition of human SR cells; assay type: functional; procedure, shortened: as §3
[35] = system: A549; assay: Growth inhibition of human A549/ATCC cells; assay type: functional; procedure, shortened: as §1
[36] = system: HOP-62; assay: Growth inhibition of human HOP62 cells; assay type: functional; procedure, shortened: as §1
[37] = system: HOP-92; assay: Growth inhibition of human HOP92 cells; assay type: functional; procedure, shortened: as §1
[38] = system: NCI-H226; assay: Growth inhibition of human NCI-H226 cells; assay type: functional; procedure, shortened: as §1
[39] = system: NCI-H460; assay: as §4; assay type: functional; procedure, shortened: as §1; remark: listed apart in the source
[40] = system: NCI-H522; assay: Growth inhibition of human NCI-H522 cells; assay type: functional; procedure, shortened: as §1
[41] = system: COLO 205; assay: Growth inhibition of human COLO205 cells; assay type: functional; procedure, shortened: as §1
[42] = system: KM12; assay: Growth inhibition of human KM12 cells; assay type: functional; procedure, shortened: as §1
[43] = system: SW-620; assay: Growth inhibition of human SW620 cells; assay type: functional; procedure, shortened: as §3
[44] = system: SNB-75; assay: Growth inhibition of human SNB75 cells; assay type: functional; procedure, shortened: as §3
[45] = system: U-251; assay: Growth inhibition of human U251 cells; assay type: functional; procedure, shortened: as §3
[46] = system: LOX IMVI; assay: Growth inhibition of human LOX IMVI cells; assay type: functional; procedure, shortened: as §1
[47] = system: Malme-3M; assay: Growth inhibition of human MALME-3M cells; assay type: functional; procedure, shortened: as §1
[48] = system: SK-MEL-5; assay: Growth inhibition of human SK-MEL-5 cells; assay type: functional; procedure, shortened: as §3
[49] = system: UACC-62; assay: Growth inhibition of human UACC62 cells; assay type: functional; procedure, shortened: as §3
[50] = system: IGROV-1; assay: Growth inhibition of human IGROV1 cells; assay type: functional; procedure, shortened: as §1
[51] = system: OVCAR-4; assay: Growth inhibition of human OVCAR4 cells; assay type: functional; procedure, shortened: as §1
[52] = system: OVCAR-8; assay: Growth inhibition of human OVCAR8 cells; assay type: functional; procedure, shortened: as §1
[53] = system: 786-0; assay: Growth inhibition of human 786-0 cells; assay type: functional; procedure, shortened: as §1
[54] = system: ACHN; assay: Growth inhibition of human ACHN cells; assay type: functional; procedure, shortened: as §1
[55] = system: RXF 393; assay: Growth inhibition of human RXF393 cells; assay type: functional; procedure, shortened: as §3
[56] = system: SN12C; assay: Growth inhibition of human SN12C cells; assay type: functional; procedure, shortened: as §3
[57] = system: PC-3; assay: Growth inhibition of human PC3 cells; assay type: functional; procedure, shortened: as §1
[58] = system: MCF7; assay: Growth inhibition of human MCF7 cells; assay type: functional; procedure, shortened: as §1
[59] = system: MCF7; assay: Growth inhibition of human adriamycin-resistant MCF7 cells; assay type: functional; procedure, shortened: as §3
[60] = system: MDA-MB-231; assay: Growth inhibition of human MDA-MB-231/ATCC cells; assay type: functional; procedure, shortened: as §1
[61] = system: Hs-578T; assay: Growth inhibition of human HS578T cells; assay type: functional; procedure, shortened: as §1
[62] = system: MDA-MB-435; assay: Growth inhibition of human MDA-MB-435 cells; assay type: functional; procedure, shortened: as §1
[63] = system: MDA-N; assay: Growth inhibition of human MDA-N cells; assay type: functional; procedure, shortened: as §1
[64] = system: T47D; assay: Growth inhibition of human T47D cells; assay type: functional; procedure, shortened: as §3
[65] = system: SF-268; assay: Growth inhibition of human SF268 cells; assay type: functional; procedure, shortened: as §3
[66] = system: SF-295; assay: as §2; assay type: functional; procedure, shortened: as §3; remark: listed apart in the source
[67] = system: SF-539; assay: Growth inhibition of human SF539 cells; assay type: functional; procedure, shortened: as §3
[68] = read-out: ED50 (the source's name)

Molecule `C/C=C(/C)C(=O)OCc1nccc2c1C(=O)C(NC)=C(C)C2=O` [CRIBROSTATIN 4] has a GI50 [1] of 0.29 µg/mL (≈ 0.923 µM), a GI50 [2] of 0.18 µg/mL (≈ 0.573 µM) and a GI50 [3] of 0.36 µg/mL (≈ 1.15 µM). For the same molecule, the GI50 [4] was 0.22 µg/mL (≈ 0.7 µM), the GI50 [5] was 0.14 µg/mL (≈ 0.445 µM) and the GI50 [6] was 0.3 µg/mL (≈ 0.954 µM). The GI50 [7] was 0.045 µg/mL (≈ 0.143 µM), the EC50 [7, 68] was 0.045 µg/mL (≈ 0.143 µM) and the Activity [8] was “inactive”. For the same molecule, the Activity [9] was “inactive”, the MIC [10] was 50 µg/disc and the Activity [11] was “inactive”. For the same molecule, the Activity [12] was “inactive”, the Activity [13] was “inactive” and the Activity [14] was “inactive”. The Activity [15] was “inactive”, the Activity [16] was “inactive” and the MIC [17] was 6.25 µg/disc.

`C/C=C(/C)C(=O)OC[C@H]1C2=C(C=C3[C@H]4c5c(O)c(OC)c(C)c(O)c5C(=O)[C@@H](C(=O)N31)N4C)C(=O)C(C)=C(OC)C2=O` [CRIBROSTATIN 5] showed a GI50 [1] of 5.6 µg/mL (≈ 9.68 µM), a GI50 [18] of 3.6 µg/mL (≈ 6.22 µM) and a GI50 [2] of 2.2 µg/mL (≈ 3.8 µM). The EC50 [2, 68] was 2.2 µg/mL (≈ 3.8 µM), the GI50 [3] was > 10 µg/mL and the GI50 [19] was > 10 µg/mL. For the same molecule, the GI50 [4] was > 10 µg/mL, the GI50 [5] was > 10 µg/mL and the GI50 [20] was 0.26 µg/mL (≈ 0.449 µM). For the same molecule, the GI50 [6] was > 10 µg/mL, the GI50 [7] was 24.6 µg/mL (≈ 42.5 µM) and the Activity [8] was “inactive”. The Activity [9] was “inactive”, the Activity [21] was “inactive” and the Activity [11] was “inactive”. The Activity [12] was “inactive”, the MIC [22] was 12.5 µg/disc and the MIC [23] was 6.25 µg/disc. For the same molecule, the MIC [24] was 50 µg/disc, the Activity [25] was “inactive” and the MIC [26] was 12.5 µg/disc. For the same molecule, the Activity [15] was “inactive”, the Activity [16] was “inactive” and the Activity [27] was “inactive”. The MIC [17] was 6.25 µg/disc, the MIC [28] was 1.56 µg/disc and the GI50 [29] was 1.7 µM. For the same molecule, the GI50 [30] was 5.37 µM, the GI50 [31] was 4.37 µM and the GI50 [32] was 1.91 µM. The GI50 [33] was 6.17 µM, the GI50 [34] was 3.8 µM and the GI50 [35] was 8.71 µM. For the same molecule, the GI50 [36] was 7.59 µM, the GI50 [37] was 8.13 µM and the GI50 [38] was 7.94 µM. The GI50 [39] was 7.59 µM, the GI50 [40] was 4.17 µM and the GI50 [41] was 8.13 µM. It also gave a GI50 [42] of 9.12 µM, a GI50 [43] of 6.92 µM and a GI50 [44] of 5.62 µM. It also gave a GI50 [45] of 6.46 µM, a GI50 [46] of 3.31 µM and a GI50 [47] of 0.389 µM. The GI50 [48] was 8.13 µM, the GI50 [49] was 9.77 µM and the GI50 [50] was 8.51 µM. For the same molecule, the GI50 [51] was 1.82 µM, the GI50 [52] was 4.27 µM and the GI50 [53] was 6.17 µM. For the same molecule, the GI50 [54] was 7.94 µM, the GI50 [55] was 5.25 µM and the GI50 [56] was 7.08 µM. The GI50 [57] was 9.12 µM, the GI50 [58] was 8.13 µM and the GI50 [59] was 6.76 µM. The GI50 [60] was 2.69 µM, the GI50 [61] was 8.71 µM and the GI50 [62] was 1.82 µM. The GI50 [63] was 2.19 µM, the GI50 [64] was 2.09 µM and the GI50 [65] was 9.55 µM. The GI50 [66] was 8.91 µM and the GI50 [67] was 5.75 µM.
